Results reported in ChEMBL document CHEMBL1154100, “Tetrahydroisoquinolines as dopaminergic ligands: 1-Butyl-7-chloro-6-hydroxy-tetrahydroisoquinoline, a new compound with antidepressant-like activity in mice” (Bioorg Med Chem, 2009).
Calls of active or inactive are those of the source. No cut-off for these calls is given here.

Tests used:
[1] = target: D(1A) dopamine receptor (Rattus norvegicus, UniProt P18901); assay: Displacement of [3H]SCH23390 from dopamine D1 receptor in Wistar rat striatal membrane by liquid scintillation counting; type: cell membranes, Striatum
Chain of D(1A) dopamine receptor (P18901 whole entry): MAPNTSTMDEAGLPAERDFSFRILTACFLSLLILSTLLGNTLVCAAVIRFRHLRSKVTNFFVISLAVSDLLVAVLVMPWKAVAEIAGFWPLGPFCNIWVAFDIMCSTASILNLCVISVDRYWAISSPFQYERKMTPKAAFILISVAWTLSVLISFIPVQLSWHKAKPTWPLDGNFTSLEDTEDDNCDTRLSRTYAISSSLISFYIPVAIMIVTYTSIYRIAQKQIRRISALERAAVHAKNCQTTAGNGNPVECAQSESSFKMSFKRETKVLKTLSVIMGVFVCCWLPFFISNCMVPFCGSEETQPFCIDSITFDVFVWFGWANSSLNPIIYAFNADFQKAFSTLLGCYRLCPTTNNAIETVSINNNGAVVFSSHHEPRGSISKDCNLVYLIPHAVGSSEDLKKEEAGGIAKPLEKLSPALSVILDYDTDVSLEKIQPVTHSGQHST
How it was run: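 Female Wistar rat striatum homogenized in 50 mM Tris-HCl pH 7.4, then washed twice at 49,000g. Membranes were resuspended in Tris-ions buffer (NaCl, CaCl2, KCl, MgCl2, 0.1% ascorbate). [3H]-SCH23390 displacement was read by filtration and scintillation counting. Ki was derived using KD 0.36 nM; 3–6 independent runs in duplicate, mean SEM.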

[2] = target: D(2) dopamine receptor (Rattus norvegicus, UniProt P61169); assay: Displacement of [3H]raclopride from dopamine D2 receptor in Wistar rat striatal membrane by liquid scintillation counting; type: cell membranes, Striatum
Chain of D(2) dopamine receptor (P61169 whole entry): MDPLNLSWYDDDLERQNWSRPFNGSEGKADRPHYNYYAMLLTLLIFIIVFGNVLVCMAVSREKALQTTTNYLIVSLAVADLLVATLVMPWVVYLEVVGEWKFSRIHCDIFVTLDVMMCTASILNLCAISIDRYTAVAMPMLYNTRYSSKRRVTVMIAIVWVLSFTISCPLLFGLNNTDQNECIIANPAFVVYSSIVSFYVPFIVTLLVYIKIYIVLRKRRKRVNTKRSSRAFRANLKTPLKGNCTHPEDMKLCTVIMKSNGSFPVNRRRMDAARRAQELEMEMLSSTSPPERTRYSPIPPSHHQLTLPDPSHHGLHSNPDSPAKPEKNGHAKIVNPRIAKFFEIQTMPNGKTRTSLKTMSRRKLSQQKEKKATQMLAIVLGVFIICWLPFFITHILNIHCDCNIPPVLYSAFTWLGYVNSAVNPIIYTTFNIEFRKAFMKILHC
How it was run: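 Striata from female Wistar rats (200–220 g) were homogenized in 50 mM Tris-HCl (pH 7.4) and centrifuged twice at 49,000g for 15 min at 4 °C. Membranes were resuspended in Tris buffer containing 120 mM NaCl, 2 mM CaCl₂, 5 mM KCl, 1 mM MgCl₂ and 0.1% ascorbic acid (pH 7.4). Samples were filtered, washed with cold buffer and counted by scintillation. Ki was derived using a [³H]raclopride KD of 1,25 nM, from 3–6 determinations run in duplicate.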

[3] = species: Rattus norvegicus; assay: Selectivity for Wistar rat dopamine D2 receptor over Wistar rat dopamine D1 receptor
[4] = target: Sodium-dependent dopamine transporter (Rattus norvegicus) (UniProt P23977); assay: Inhibition of DAT in Wistar rat striatal synaptosomes at 100 uM by [3H]dopamine uptake assay; type: subcellular; conditions: Brain
Chain of Sodium-dependent dopamine transporter (Rattus norvegicus) (P23977 whole entry): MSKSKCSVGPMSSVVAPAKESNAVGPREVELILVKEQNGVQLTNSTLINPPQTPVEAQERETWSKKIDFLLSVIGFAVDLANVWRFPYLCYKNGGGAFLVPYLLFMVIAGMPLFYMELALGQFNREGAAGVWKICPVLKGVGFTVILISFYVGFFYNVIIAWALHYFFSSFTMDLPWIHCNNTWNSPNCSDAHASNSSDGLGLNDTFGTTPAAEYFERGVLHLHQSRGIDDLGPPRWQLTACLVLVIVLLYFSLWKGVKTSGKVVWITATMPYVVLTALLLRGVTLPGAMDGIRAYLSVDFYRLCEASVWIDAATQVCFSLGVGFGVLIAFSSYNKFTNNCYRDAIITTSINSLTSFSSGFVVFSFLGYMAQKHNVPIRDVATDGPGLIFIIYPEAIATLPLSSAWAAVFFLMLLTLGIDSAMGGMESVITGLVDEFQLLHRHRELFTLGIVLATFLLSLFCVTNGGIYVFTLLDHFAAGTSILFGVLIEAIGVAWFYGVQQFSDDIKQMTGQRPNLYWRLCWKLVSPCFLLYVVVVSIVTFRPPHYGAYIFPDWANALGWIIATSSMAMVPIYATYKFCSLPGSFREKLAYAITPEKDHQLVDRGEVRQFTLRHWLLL
How it was run: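 Synaptosomes were prepared from female Wistar rat striatum at 0–4 °C. Tissue was homogenized in 0.32 M sucrose, spun twice at 1000g for 10 min, and the pooled supernatants were spun at 16,000g for 30 min. The pellet was taken up in Krebs medium (pH 7.6, with glucose). Samples were preincubated for 10 min at 37 °C with pargyline, then given 0.5 nM final [³H]dopamine for 10 min. Uptake was stopped by ice-cold dilution and rapid fiberglass filtration.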

[5] = tested on: Mus musculus; assay: Antidepressant-like activity in NMRI mouse assessed as increase in locomotor activity at 0.01 mg/kg, ip after 6 mins by photoelectronic actimeter method; type: functional; conditions: route intraperitoneal
How it was run: (§1)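 Naive male NMRI mice (25–30 g), n = 10/group; single ip injection (10 mL/kg, saline vehicle) 30 min before test, during the dark phase. Photoelectronic actimeter with two perpendicular infrared beams; beam crossings counted cumulatively at 6-min intervals over a 30-min session. Vs vehicle by ANOVA and Fisher PLSD; mean SD.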

[6] = tested on: Mus musculus; assay: Antidepressant-like activity in NMRI mouse assessed as increase in locomotor activity at 0.01 mg/kg, ip after 12 mins by photoelectronic actimeter method; type: functional; conditions: route intraperitoneal; how it was run: as §1
[7] = tested on: Mus musculus; assay: Antidepressant-like activity in NMRI mouse assessed as increase in locomotor activity at 0.01 mg/kg, ip after 18 mins by photoelectronic actimeter method; type: functional; conditions: route intraperitoneal; how it was run: as §1
[8] = tested on: Mus musculus; assay: Antidepressant-like activity in NMRI mouse assessed as increase in locomotor activity at 0.01 mg/kg, ip after 24 mins by photoelectronic actimeter method; type: functional; conditions: route intraperitoneal; how it was run: as §1
[9] = tested on: Mus musculus; assay: Antidepressant-like activity in NMRI mouse assessed as increase in locomotor activity at 0.01 mg/kg, ip after 30 mins by photoelectronic actimeter method; type: functional; conditions: route intraperitoneal; how it was run: as §1
[10] = tested on: Mus musculus; assay: Antidepressant-like activity in NMRI mouse assessed as increase in locomotor activity at 0.04 mg/kg, ip after 6 mins by photoelectronic actimeter method; type: functional; conditions: route intraperitoneal; how it was run: as §1
[11] = tested on: Mus musculus; assay: Antidepressant-like activity in NMRI mouse assessed as increase in locomotor activity at 0.04 mg/kg, ip after 12 mins by photoelectronic actimeter method; type: functional; conditions: route intraperitoneal; how it was run: as §1
[12] = tested on: Mus musculus; assay: Antidepressant-like activity in NMRI mouse assessed as increase in locomotor activity at 0.04 mg/kg, ip after 18 mins by photoelectronic actimeter method; type: functional; conditions: route intraperitoneal; how it was run: as §1
[13] = tested on: Mus musculus; assay: Antidepressant-like activity in NMRI mouse assessed as increase in locomotor activity at 0.04 mg/kg, ip after 24 mins by photoelectronic actimeter method; type: functional; conditions: route intraperitoneal; how it was run: as §1
[14] = tested on: Mus musculus; assay: Antidepressant-like activity in NMRI mouse assessed as increase in locomotor activity at 0.04 mg/kg, ip after 30 mins by photoelectronic actimeter method; type: functional; conditions: route intraperitoneal; how it was run: as §1
[15] = tested on: Mus musculus; assay: Antidepressant-like activity in NMRI mouse assessed as increase in locomotor activity at 0.2 mg/kg, ip after 6 mins by photoelectronic actimeter method; type: functional; conditions: route intraperitoneal; how it was run: as §1
[16] = tested on: Mus musculus; assay: Antidepressant-like activity in NMRI mouse assessed as increase in locomotor activity at 0.2 mg/kg, ip after 12 mins by photoelectronic actimeter method; type: functional; conditions: route intraperitoneal; how it was run: as §1
[17] = tested on: Mus musculus; assay: Antidepressant-like activity in NMRI mouse assessed as increase in locomotor activity at 0.2 mg/kg, ip after 18 mins by photoelectronic actimeter method; type: functional; conditions: route intraperitoneal; how it was run: as §1
[18] = tested on: Mus musculus; assay: Antidepressant-like activity in NMRI mouse assessed as increase in locomotor activity at 0.2 mg/kg, ip after 24 mins by photoelectronic actimeter method; type: functional; conditions: route intraperitoneal; how it was run: as §1
[19] = tested on: Mus musculus; assay: Antidepressant-like activity in NMRI mouse assessed as increase in locomotor activity at 0.2 mg/kg, ip after 30 mins by photoelectronic actimeter method; type: functional; conditions: route intraperitoneal; how it was run: as §1
[20] = tested on: Mus musculus; assay: Antidepressant-like activity in NMRI mouse assessed as increase in locomotor activity at 1 mg/kg, ip after 6 mins by photoelectronic actimeter method; type: functional; conditions: route intraperitoneal; how it was run: as §1
[21] = tested on: Mus musculus; assay: Antidepressant-like activity in NMRI mouse assessed as increase in locomotor activity at 1 mg/kg, ip after 12 mins by photoelectronic actimeter method; type: functional; conditions: route intraperitoneal; how it was run: as §1
[22] = tested on: Mus musculus; assay: Antidepressant-like activity in NMRI mouse assessed as increase in locomotor activity at 1 mg/kg, ip after 18 mins by photoelectronic actimeter method; type: functional; conditions: route intraperitoneal; how it was run: as §1
[23] = tested on: Mus musculus; assay: Antidepressant-like activity in NMRI mouse assessed as increase in locomotor activity at 1 mg/kg, ip after 24 mins by photoelectronic actimeter method; type: functional; conditions: route intraperitoneal; how it was run: as §1
[24] = tested on: Mus musculus; assay: Antidepressant-like activity in NMRI mouse assessed as increase in locomotor activity at 1 mg/kg, ip after 30 mins by photoelectronic actimeter method; type: functional; conditions: route intraperitoneal; how it was run: as §1
[25] = tested on: Mus musculus; assay: Antidepressant-like activity in NMRI mouse assessed as increase in locomotor activity at 5 mg/kg, ip after 6 mins by photoelectronic actimeter method; type: functional; conditions: route intraperitoneal; how it was run: as §1
[26] = tested on: Mus musculus; assay: Antidepressant-like activity in NMRI mouse assessed as increase in locomotor activity at 5 mg/kg, ip after 12 mins by photoelectronic actimeter method; type: functional; conditions: route intraperitoneal; how it was run: as §1
[27] = tested on: Mus musculus; assay: Antidepressant-like activity in NMRI mouse assessed as increase in locomotor activity at 5 mg/kg, ip after 18 mins by photoelectronic actimeter method; type: functional; conditions: route intraperitoneal; how it was run: as §1
[28] = tested on: Mus musculus; assay: Antidepressant-like activity in NMRI mouse assessed as increase in locomotor activity at 5 mg/kg, ip after 24 mins by photoelectronic actimeter method; type: functional; conditions: route intraperitoneal; how it was run: as §1
[29] = tested on: Mus musculus; assay: Antidepressant-like activity in NMRI mouse assessed as increase in locomotor activity at 5 mg/kg, ip after 30 mins by photoelectronic actimeter method; type: functional; conditions: route intraperitoneal; how it was run: as §1
[30] = tested on: Mus musculus; assay: Antidepressant-like activity in NMRI mouse assessed as increase in locomotor activity at 25 mg/kg, ip after 6 mins by photoelectronic actimeter method; type: functional; conditions: route intraperitoneal; how it was run: as §1
[31] = tested on: Mus musculus; assay: Antidepressant-like activity in NMRI mouse assessed as increase in locomotor activity at 25 mg/kg, ip after 12 mins by photoelectronic actimeter method; type: functional; conditions: route intraperitoneal; how it was run: as §1
[32] = tested on: Mus musculus; assay: Antidepressant-like activity in NMRI mouse assessed as increase in locomotor activity at 25 mg/kg, ip after 18 mins by photoelectronic actimeter method; type: functional; conditions: route intraperitoneal; how it was run: as §1
[33] = tested on: Mus musculus; assay: Antidepressant-like activity in NMRI mouse assessed as increase in locomotor activity at 25 mg/kg, ip after 24 mins by photoelectronic actimeter method; type: functional; conditions: route intraperitoneal; how it was run: as §1
[34] = tested on: Mus musculus; assay: Antidepressant-like activity in NMRI mouse assessed as increase in locomotor activity at 25 mg/kg, ip after 30 mins by photoelectronic actimeter method; type: functional; conditions: route intraperitoneal; how it was run: as §1
[35] = tested on: Mus musculus; assay: Antidepressant-like activity in NMRI mouse assessed as increase in locomotor activity at 0.2 mg/kg, ip by photoelectronic actimeter method in presence of D2 receptor antagonist haloperidol; type: functional, organism-based; set-up: dose 0.2 mg/kg
How it was run: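 Male NMRI mice, n = 10/group. Haloperidol 0.03 mg/kg sc given just before ip test compound (0.2 mg/kg) or saline, 30 min before testing. Spontaneous locomotion was counted as infrared beam crossings in a photoelectric actimeter over 30 min. Groups were compared by Fisher PLSD; mean SD.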

[36] = tested on: Mus musculus; assay: Antidepressant-like activity in NMRI mouse assessed as reduction in immobility time at 0.01 mg/kg, ip by forced swimming test; type: functional, organism-based; set-up: dose 0.01 mg/kg
How it was run: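 Male NMRI mice, 10/group, not pre-tested; ip dosing in saline 30 min before test. Each mouse swam 6 min in a cylinder (12 cm diameter, 13 cm water, 23–24 °C). Immobility was scored over the last 4 min after a 2-min delay. Imipramine 16 mg/kg was the reference. Analysis by ANOVA with Fisher PLSD.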

[37] = tested on: Mus musculus; assay: Antidepressant-like activity in NMRI mouse assessed as reduction in immobility time at 0.01 mg/kg, ip by forced swimming test in presence of D2 receptor antagonist haloperidol; type: functional, organism-based; set-up: dose 0.01 mg/kg
How it was run: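 Male NMRI mice, 10/group. Haloperidol 0.03 mg/kg sc was injected just before ip test compound, 30 min before a 6-min forced swim (water 23–24 °C, depth 13 cm). Immobility was measured during the final 4 min. Analysis by ANOVA with Fisher PLSD.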

COc1cc2c(cc1Cl)CCN(C)C2Cc1ccccc1 (stereo not given)
Ki [1]: 1640 nM
Ki ([2]; read-out: pKi (converted)): 1530 nM
fold change (FC) [3]: 0.8
Activity [4]: inactive

COc1cc2c(cc1Cl)CCNC2Cc1ccccc1 (stereo not given)
Ki [1]: 2360 nM
Ki ([2]; read-out: pKi (converted)): 968 nM
fold change (FC) [3]: 5
Activity [4]: inactive

Oc1cc2c(cc1Cl)CCNC2Cc1ccccc1 (stereo not given)
Ki [1]: 326 nM
Ki ([2]; read-out: Ki): 71 nM
Ki ([2]; read-out: pKi (converted)): 66.4 nM
fold change (FC) [3]: 4.8
Activity [4]: inactive

CCCCC1NCCc2cc(O)c(Cl)cc21 (stereo not given)
Ki [1]: 3230 nM
Ki ([2]; read-out: pKi (converted)): 60.3 nM
fold change (FC) [3]: 49
Activity [4]: inactive
Activity [5]: 72
Activity [6]: 105
Activity [7]: 133
Activity [8]: 147
Activity [9]: 153
Activity [10]: 102
Activity [11]: 142
Activity [12]: 170
Activity [13]: 185
Activity [14]: 200
Activity [15]: 115
Activity [16]: 186
Activity [17]: 219
Activity [18]: 255
Activity [19]: 277
Activity [20]: 122
Activity [21]: 200
Activity [22]: 257
Activity [23]: 307
Activity [24]: 340
Activity [25]: 153
Activity [26]: 276
Activity [27]: 345
Activity [28]: 411
Activity [29]: 464
Activity [30]: 170
Activity [31]: 260
Activity [32]: 319
Activity [33]: 367
Activity [34]: 426
Activity [35]: inactive
Activity [36]: Active
Activity [37]: inactive
